This note sets out measurements from ChEMBL document CHEMBL1151465, “Interactions of methylene blue with human disulfide reductases and their orthologues from Plasmodium falciparum” (Antimicrob Agents Chemother, 2008).

As a reminder, the pKa is the negative logarithm of the acid dissociation constant. A word on the solubility: it is the concentration that dissolves in the medium under given conditions. A low value points to a poorly soluble substance. What is called IC50 is the concentration that inhibits the measured activity by half. By EC50 is commonly meant the concentration that produces a half-maximal response.

A value given as a limit tells only on which side of the number the result lay.

Data set [1] can be described thus: Dissociation constant, pKa of the compound. It counts as physicochemical.
Data set [2] in a line: Solubility in 100 mM phosphate buffer at pH 7.0. It counts as physicochemical.
Data set [3] in a line: Inhibition of Plasmodium falciparum thioredoxin reductase at pH 7.4. Summed up:
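Recombinant P. falciparum TrxR, at 25°C in 100 mM potassium phosphate, 2 mM EDTA (pH 7.4). Cognate-substrate reaction was run with 10 mU/ml enzyme, NADPH and P. falciparum thioredoxin 1 as substrate. IC50 taken as Ki, assuming noncompetitive inhibition.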

Data set [4] has as its target T1, Glutathione reductase, mitochondrial (Homo sapiens, UniProt P00390).
T1 sequence (P00390 whole entry): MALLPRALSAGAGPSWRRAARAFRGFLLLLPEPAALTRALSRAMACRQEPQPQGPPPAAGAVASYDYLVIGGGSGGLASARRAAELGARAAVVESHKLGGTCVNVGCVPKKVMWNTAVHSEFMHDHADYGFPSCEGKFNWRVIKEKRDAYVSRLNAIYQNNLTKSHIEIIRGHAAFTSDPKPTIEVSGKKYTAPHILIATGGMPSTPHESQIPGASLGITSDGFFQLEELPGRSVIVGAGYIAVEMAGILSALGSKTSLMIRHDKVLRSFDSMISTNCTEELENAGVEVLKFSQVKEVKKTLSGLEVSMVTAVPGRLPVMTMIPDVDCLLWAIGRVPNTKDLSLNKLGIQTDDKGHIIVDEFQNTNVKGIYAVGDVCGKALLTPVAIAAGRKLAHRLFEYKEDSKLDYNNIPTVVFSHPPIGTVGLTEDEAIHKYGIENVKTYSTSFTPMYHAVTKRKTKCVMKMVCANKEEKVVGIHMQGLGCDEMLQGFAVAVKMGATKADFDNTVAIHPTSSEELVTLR
Put plainly: Inhibition of human recombinant glutathione reductase at pH 6.9. In short, it runs like this:
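Recombinant human GR was assayed with its physiological disulfide substrate at 10 mU/ml enzyme and 25°C. The buffer was 47 mM potassium phosphate, 1 mM EDTA and 200 mM KCl at pH 6.9, with NADPH as reductant. MB came from stocks in water. IC50 values were treated as Ki, assuming noncompetitive inhibition.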

Data set [5] has as its target T2, Dihydrolipoyl dehydrogenase (Plasmodium falciparum, UniProt Q6KCB6).
T2 sequence (Q6KCB6 whole entry): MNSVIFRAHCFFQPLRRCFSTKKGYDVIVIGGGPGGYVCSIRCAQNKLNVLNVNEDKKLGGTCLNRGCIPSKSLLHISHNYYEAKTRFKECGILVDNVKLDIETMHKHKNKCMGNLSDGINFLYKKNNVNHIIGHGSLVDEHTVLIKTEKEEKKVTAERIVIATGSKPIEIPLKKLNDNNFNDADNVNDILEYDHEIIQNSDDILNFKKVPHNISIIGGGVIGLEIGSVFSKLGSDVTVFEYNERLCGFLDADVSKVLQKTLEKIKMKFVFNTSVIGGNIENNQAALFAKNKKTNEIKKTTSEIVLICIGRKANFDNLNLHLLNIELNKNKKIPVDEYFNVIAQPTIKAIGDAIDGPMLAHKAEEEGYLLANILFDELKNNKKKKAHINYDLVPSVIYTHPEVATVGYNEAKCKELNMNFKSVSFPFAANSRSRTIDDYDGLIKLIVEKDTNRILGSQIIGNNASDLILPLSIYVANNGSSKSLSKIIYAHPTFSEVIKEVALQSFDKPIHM
Put plainly: Inhibition of Plasmodium falciparum recombinant dihydrolipoamide dehydrogenase at pH 7.3.

Data set [6] is described as follows: Inhibition of human recombinant glutathione reductase C58A/C63A mutant expressed in Escherichia coli SG5 at pH 6.9.
Data set [7] in a line: Stability at pH 5.0. Type of data set: physicochemical. The conditions noted are these: buffer.
For data set [8], the target named is T3, Thioredoxin reductase 1, cytoplasmic (Homo sapiens, UniProt Q16881).
T3 sequence (Q16881 whole entry): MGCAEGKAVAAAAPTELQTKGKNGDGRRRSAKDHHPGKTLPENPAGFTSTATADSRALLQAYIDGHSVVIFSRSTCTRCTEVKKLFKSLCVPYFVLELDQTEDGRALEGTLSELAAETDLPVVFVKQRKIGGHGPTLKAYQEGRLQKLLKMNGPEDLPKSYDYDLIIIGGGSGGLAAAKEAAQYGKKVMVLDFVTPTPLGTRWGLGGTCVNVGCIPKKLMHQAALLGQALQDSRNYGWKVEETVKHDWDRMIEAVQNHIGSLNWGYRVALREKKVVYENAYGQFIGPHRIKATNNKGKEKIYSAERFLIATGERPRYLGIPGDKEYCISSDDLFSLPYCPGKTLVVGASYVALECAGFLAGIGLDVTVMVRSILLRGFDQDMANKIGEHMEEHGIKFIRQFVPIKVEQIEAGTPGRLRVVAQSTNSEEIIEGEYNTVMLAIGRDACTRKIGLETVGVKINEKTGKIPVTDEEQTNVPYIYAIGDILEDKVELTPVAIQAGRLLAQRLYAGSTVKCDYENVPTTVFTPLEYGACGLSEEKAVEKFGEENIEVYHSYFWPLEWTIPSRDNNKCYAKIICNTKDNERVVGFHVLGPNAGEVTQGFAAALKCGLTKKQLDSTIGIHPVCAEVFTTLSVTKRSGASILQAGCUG
Put plainly: Inhibition of human recombinant TrxR1 at pH 7.4. In short, it runs like this: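 Human TrxR (recombinant, or from placenta) was assayed at 10 mU/ml, 25°C, with its physiological substrate. The buffer was 100 mM potassium phosphate and 2 mM EDTA at pH 7.4, with NADPH as reductant. Routine measurements used His-tagged human thioredoxin 1 Cys73Ser. MB came from stocks in water. IC50 values were treated as Ki, assuming noncompetitive inhibition.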

The test system of a further data set is Plasmodium falciparum. Put plainly: Antiplasmodial activity after 42 hrs against chloroquine-resistant Plasmodium falciparum K1 treated for 6 hrs by Giemsa stain. It counts as functional, organism-based.
The next data set has as its target Albumin (Bos taurus, UniProt P02769). Kind of data set: Binding affinity to bovine serum albumin by fluorescence spectroscopy. Type of data set: ADME. The conditions noted are these: read-out: Kdiss.
Data set [9] concerns the target T4, Dihydrolipoyl dehydrogenase, mitochondrial (Sus scrofa, UniProt P09623).
T4 sequence (P09623 whole entry): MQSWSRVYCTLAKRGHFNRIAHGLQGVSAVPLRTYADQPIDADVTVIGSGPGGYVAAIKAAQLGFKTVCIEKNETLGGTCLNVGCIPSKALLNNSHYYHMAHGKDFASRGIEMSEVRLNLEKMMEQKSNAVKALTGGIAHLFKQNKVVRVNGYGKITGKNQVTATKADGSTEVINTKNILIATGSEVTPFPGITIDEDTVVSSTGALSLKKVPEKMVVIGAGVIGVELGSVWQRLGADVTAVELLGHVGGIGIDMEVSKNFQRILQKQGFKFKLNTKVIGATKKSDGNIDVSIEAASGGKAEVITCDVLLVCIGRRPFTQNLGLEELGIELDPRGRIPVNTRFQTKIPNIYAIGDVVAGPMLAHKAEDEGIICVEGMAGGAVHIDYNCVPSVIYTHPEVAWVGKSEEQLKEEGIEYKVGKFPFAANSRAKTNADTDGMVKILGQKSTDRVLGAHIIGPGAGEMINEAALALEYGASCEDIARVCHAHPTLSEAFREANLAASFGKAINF
Put plainly: Inhibition of pig recombinant dihydrolipoamide dehydrogenase at pH 7.3.

A short description of data set [10]: Inhibition of human recombinant glutathione reductase C63A mutant expressed in Escherichia coli SG5 at pH 6.9.
A short description of data set [11]: Inhibition of Plasmodium falciparum glutathione reductase at pH 6.9. Summed up: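 Recombinant P. falciparum GR, assayed at 25°C in 47 mM potassium phosphate, 1 mM EDTA, 200 mM KCl (pH 6.9). Physiological GSSG reduction was run with 10 mU/ml enzyme and NADPH. IC50 values were taken as Ki, assuming noncompetitive inhibition.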
Data set [12] in a line: Inhibition of human recombinant glutathione reductase C58A mutant expressed in Escherichia coli SG5 at pH 6.9.

Chain of Albumin (P02769 whole entry): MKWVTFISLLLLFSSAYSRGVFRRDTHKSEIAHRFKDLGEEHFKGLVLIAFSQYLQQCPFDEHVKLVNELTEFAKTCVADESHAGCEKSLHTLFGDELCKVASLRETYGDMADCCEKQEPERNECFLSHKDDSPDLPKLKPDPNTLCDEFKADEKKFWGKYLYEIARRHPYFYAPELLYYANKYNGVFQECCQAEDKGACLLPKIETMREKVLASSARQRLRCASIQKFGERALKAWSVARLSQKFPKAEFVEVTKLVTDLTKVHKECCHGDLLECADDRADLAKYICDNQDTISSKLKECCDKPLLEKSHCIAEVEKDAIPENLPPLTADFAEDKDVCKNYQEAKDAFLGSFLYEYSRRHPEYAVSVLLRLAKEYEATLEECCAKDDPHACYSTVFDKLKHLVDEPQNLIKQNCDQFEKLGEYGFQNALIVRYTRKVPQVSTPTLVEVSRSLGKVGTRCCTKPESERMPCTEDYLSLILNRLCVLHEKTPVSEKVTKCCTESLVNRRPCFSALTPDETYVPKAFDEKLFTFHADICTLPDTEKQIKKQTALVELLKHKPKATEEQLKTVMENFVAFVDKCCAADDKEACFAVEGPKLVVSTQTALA

As for `CN(C)c1ccc2c(c1)Sc1cc(N(C)C)ccc1N2` [HYDROMETHYLTHIONINE], the pKa in data set [1] is 4.5. In [2], this compound displayed a solubility of less than 50 µM.
As to `CN(C)c1ccc2nc3ccc(N(C)C)cc3[s+]c2c1.[Cl-]` [METHYLENE BLUE ANHYDROUS], the IC50 is 59 µM in [3]; 16.4 µM in data set [4]; greater than 1000 µM in data set [5]; “Not Active” in data set [6]; 30 µM in data set [8]; greater than 1000 µM in data set [9]. In addition, the IC50 result in data set [10] was “Not Active”; in data set [11] it was 5.4 µM; in [12] it was “Not Active”. Besides, the Stability entry in data set [7] is on record as “Stable”. This compound displayed an EC50 with Plasmodium falciparum of 0.0065 µM. The Kd at Albumin was 2.9 µM.
